Test [1] relates to A. thaliana seedlings (Col-0). The experiment in a line: Root growth of A. thaliana seedlings with MeJA. It counts as in vivo, Arabidopsis thaliana. To be noted: 7-day-old Col-0 seedlings, MeJA 50 µM on 1/2 MS, n = 15. Summed up: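 Surface-sterilized Col-0 seeds stratified 2–3 days at 4°C. Grown on half-strength MS plates (2% sucrose, 0.4% gellan gum) with MeJA (50 µM) ± test compound (10 µM), under 16 h light (75 µmol m-2 s-1)/8 h dark at 22°C. Whole-seedling root length measured (n = 15). Repeated three times; one-way ANOVA/Tukey's HSD, P < 0.01.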

For test [2], the system named is M. polymorpha gemmalings (Tak-1). The experiment in a line: Growth. In kind it is in vivo, Marchantia polymorpha. To be noted: Tak-1 gemmalings on 1/2 B5 medium, OPDA 50 µM, n = 24. Summed up: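 Tak-1 gemmalings grown 2 weeks on half-strength Gamborg's B5 with 1% agar, containing OPDA (50 µM) ± test compound (10 µM). Continuous light 50–60 µmol m-2 s-1, 22°C. Plant area measured in mm2 (n = 24). Experiment repeated three times; one-way ANOVA/Tukey's HSD, P < 0.01.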

The target in test [3] is T1, His-MYC3-FLAG (His6-SUMO-MYC3(44–238)-FLAG) (Arabidopsis thaliana, UniProt Q9FIP9).
T1 sequence (Q9FIP9 44-238): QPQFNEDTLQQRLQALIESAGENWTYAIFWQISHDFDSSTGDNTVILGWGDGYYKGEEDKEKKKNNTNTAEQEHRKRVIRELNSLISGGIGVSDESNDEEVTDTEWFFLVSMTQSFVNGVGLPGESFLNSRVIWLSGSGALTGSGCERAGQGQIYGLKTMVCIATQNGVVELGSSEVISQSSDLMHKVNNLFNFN
The experiment in a line: Fluorescence anisotropy. It counts as binding. To be noted: for fold lower Kd with His-MYC3-FLAG than that of 1: ratio of Kd of 1 to Kd of the peptide.

A further test deals with T2, His-EIL1-FLAG (Arabidopsis thaliana, UniProt Q9SLH0).
T2 sequence (Q9SLH0 201-501): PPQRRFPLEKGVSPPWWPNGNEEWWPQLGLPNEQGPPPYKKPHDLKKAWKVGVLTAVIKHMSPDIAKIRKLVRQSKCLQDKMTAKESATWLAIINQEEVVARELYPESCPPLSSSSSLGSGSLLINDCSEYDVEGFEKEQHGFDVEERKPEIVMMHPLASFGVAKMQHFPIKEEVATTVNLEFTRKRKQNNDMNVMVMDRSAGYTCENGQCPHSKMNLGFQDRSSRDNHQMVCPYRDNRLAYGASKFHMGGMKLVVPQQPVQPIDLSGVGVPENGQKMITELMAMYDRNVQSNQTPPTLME
The experiment in a line: Fluorescence anisotropy. In kind it is binding. Summed up: (§1)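 FA titration at 25°C in 20 mM Tris-HCl pH 8.0, 200 mM NaCl, 10% glycerol, 10% cOmplete EDTA-free, with 2-mercaptoethanol (EIN3/EIL1 family). Protein added dropwise to 100 nM TMR-labelled peptide; His-EIN3-FLAG titrated 0–2 µM. Anisotropy read at ex/em 543/573.5 nm. Each point is the average of three independent measurements. Apparent Kd obtained by nonlinear curve fitting.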

For test [4], the target named is T3, His-EIN3-FLAG (His6-SUMO-EIN3(200–500)-FLAG) (Arabidopsis thaliana, UniProt O24606).
T3 sequence (O24606 200-500): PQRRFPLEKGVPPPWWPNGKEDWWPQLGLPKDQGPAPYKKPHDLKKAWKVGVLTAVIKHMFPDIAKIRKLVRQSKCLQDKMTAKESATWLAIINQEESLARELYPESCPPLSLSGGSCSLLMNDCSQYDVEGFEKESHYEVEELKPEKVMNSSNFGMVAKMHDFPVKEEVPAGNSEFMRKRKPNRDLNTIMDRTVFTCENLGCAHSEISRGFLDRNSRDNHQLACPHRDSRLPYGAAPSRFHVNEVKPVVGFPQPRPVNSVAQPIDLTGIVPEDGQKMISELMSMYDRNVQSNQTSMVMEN
Briefly: Fluorescence anisotropy. It counts as binding. In outline: as §1

Bridge positions count the residues as written; N and C are the ends. Square brackets hold non-standard residues; d marks the D form. Peptide text beside a SMILES is read from it. * marks the point of attachment. X1 = CN(C)c1ccc2c(-c3ccc(C(=O)*)cc3C(=O)[O-])c3ccc(=[N+](C)C)cc-3oc2c1; R5 = C=CCCC[C@@](C)(N)C(=O)O; S5 = C=CCCC[C@](C)(N)C(=O)O

Turning to `CC/C=C\CC1C(=O)CCC1CC(=O)OC` (stereo not shown) [MeJA, methyl jasmonate, reference compound], the “root growth of seedlings” value in test [1] is “severe root growth inhibition”.
Turning to `CC/C=C\C[C@@H]1C(=O)C=C[C@@H]1CCCCCCCC(=O)O` [OPDA, reference compound], the “plant growth (plant area)” value in test [2] is recorded as “inhibited plant growth”.
On to `CC[C@H](C)[C@H](NC(=O)[C@H](C)NC(=O)CNC(=O)[C@H](CCC(N)=O)NC(=O)[C@@H](NC(=O)[C@H](CC(=O)O)NC(=O)[C@H](CCCNC(=N)N)NC(=O)[C@H](Cc1ccccc1)NC(=O)[C@H](CO)NC(=O)[C@H](CCCNC(=N)N)NC(=O)[C@H](CCCNC(=N)N)NC(=O)[C@H](CCCNC(=N)N)NC(=O)[C@H](CC(=O)O)NC(=O)[C@H](CC(C)C)NC(=O)[C@H](Cc1ccccc1)NC(=O)[C@H](CCCCN)NC(=O)[C@H](CCC(N)=O)NC(=O)[C@H](Cc1ccccc1)NC(=O)c1ccc(-c2c3ccc(=[N+](C)C)cc-3oc3cc(N(C)C)ccc23)c(C(=O)[O-])c1)[C@@H](C)CC)C(=O)N[C@@H](CO)C(=O)N[C@@H](CCCCN)C(=O)N[C@H](C(=O)N[C@@H](CC(=O)O)C(=O)N1CCC[C@H]1C(=O)N[C@@H](CCC(=O)O)C(=O)N[C@H](C(=O)N[C@H](C(=O)N[C@@H](CCCCN)C(=O)N[C@@H](CO)C(=O)N[C@@H](CC(C)C)C(=O)N[C@@H](CC(C)C)C(=O)N[C@@H](C)C(=O)N[C@@H](CO)C(=O)N[C@H](C(=O)O)[C@@H](C)O)[C@@H](C)CC)[C@@H](C)CC)[C@@H](C)CC` [compound 1] (X1-FQKFLDRRRSFRDIQGAISKIDPEIIKSLLAST-OH), for which the Kd in test [3] stood at 210 nM; on His-EIL1-FLAG it was 440 nM.
For the compound `CC[C@H](C)[C@H](NC(=O)[C@H](CCCCN)NC(=O)[C@H](CO)NC(=O)[C@@H](NC(=O)[C@]1(C)CCCC=CCCC[C@](C)(NC(=O)[C@H](CCCNC(=N)N)NC(=O)[C@H](Cc2ccccc2)NC(=O)[C@H](CO)NC(=O)[C@H](CCCNC(=N)N)NC(=O)[C@H](CCCNC(=N)N)NC(=O)[C@H](CCCNC(=N)N)NC(=O)[C@H](CC(=O)O)NC(=O)[C@H](CC(C)C)NC(=O)[C@H](Cc2ccccc2)NC(=O)[C@H](CCCCN)NC(=O)[C@H](CCC(N)=O)NC(=O)[C@H](Cc2ccccc2)NC(=O)c2ccc(-c3c4ccc(=[N+](C)C)cc-4oc4cc(N(C)C)ccc34)c(C(=O)[O-])c2)C(=O)N[C@@H]([C@@H](C)CC)C(=O)N[C@@H](CCC(N)=O)C(=O)NCC(=O)N1)[C@@H](C)CC)C(=O)N[C@@H](CC(=O)O)C(=O)N1CCC[C@H]1C(=O)N[C@@H](CCC(=O)O)C(=O)N[C@H](C(=O)N[C@H](C(=O)N[C@@H](CCCCN)C(=O)N[C@@H](CO)C(=O)N[C@@H](CC(C)C)C(=O)N[C@@H](CC(C)C)C(=O)N[C@@H](C)C(=O)N[C@@H](CO)C(=O)N[C@H](C(=O)O)[C@@H](C)O)[C@@H](C)CC)[C@@H](C)CC` [compound 2] (X1-FQKFLDRRRSFR[S5]IQG[S5]ISKIDPEIIKSLLAST-OH; staple 13-17), the results for the Kd in test [3] and in test [4] were 61 nM and 290 nM, respectively. In addition, the “fold lower Kd with His-MYC3-FLAG than that of 1” value in test [3] is 7 fold.
In the same order, the values of `CC[C@H](C)[C@H](NC(=O)[C@H](C)NC(=O)CNC(=O)[C@H](CCC(N)=O)NC(=O)[C@@H](NC(=O)[C@H](CC(=O)O)NC(=O)[C@H](CCCNC(=N)N)NC(=O)[C@H](Cc1ccccc1)NC(=O)[C@H](CO)NC(=O)[C@H](CCCNC(=N)N)NC(=O)[C@H](CCCNC(=N)N)NC(=O)[C@H](CCCNC(=N)N)NC(=O)[C@H](CC(=O)O)NC(=O)[C@H](CC(C)C)NC(=O)[C@H](Cc1ccccc1)NC(=O)[C@H](CCCCN)NC(=O)[C@H](CCC(N)=O)NC(=O)[C@H](Cc1ccccc1)NC(=O)c1ccc(-c2c3ccc(=[N+](C)C)cc-3oc3cc(N(C)C)ccc23)c(C(=O)[O-])c1)[C@@H](C)CC)C(=O)N[C@@H](CO)C(=O)N[C@@H](CCCCN)C(=O)N[C@H](C(=O)N[C@@H](CC(=O)O)C(=O)N1CCC[C@H]1C(=O)N[C@@H](CCC(=O)O)C(=O)N[C@]1(C)CCCC=CCCC[C@@](C)(C(=O)N[C@@H](CC(C)C)C(=O)N[C@@H](CC(C)C)C(=O)N[C@@H](C)C(=O)N[C@@H](CO)C(=O)N[C@H](C(=O)O)[C@@H](C)O)NC(=O)[C@H](CCCCN)NC(=O)[C@H]([C@@H](C)CC)NC1=O)[C@@H](C)CC` [compound 3] (X1-FQKFLDRRRSFRDIQGAISKIDPE[R5]IK[S5]LLAST-OH; staple 25-28) are 310 nM, 600 nM and 0.67 fold.

The values above are taken from paper PMC11319934 (PNAS Nexus, 2024).
